Experimental findings from ChEMBL document CHEMBL2176901, “Pyrrolo[3,4-h]quinolinones a new class of photochemotherapeutic agents” (Bioorg Med Chem, 2011) are described below.

For one data set, the system named is HL-60. The data set is described as follows: Phototoxicity in 3.75 J/cm'2 UV-A irradiated human HL60 cells after 72 hrs by MTT assay. Particulars: HL-60, light or radiation study. The format is functional, cell-based. An outline of the steps: (§1)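 HL-60 and Jurkat (8×10³/well, RPMI-1640) and MCF-7, LoVo, NCTC-2544 (5×10³/well; DMEM or Ham's F12) preincubated 18 h at 37 °C, 5% CO₂. Compound in DMSO diluted in HBSS pH 7.2, 30 min at 37 °C, then UV-A at 2.5 or 3.75 J/cm². Medium replaced, 72 h incubation, MTT read-out. IC50 as mean ± SEM of three experiments.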
For orientation: Formazan colour is commonly taken as a measure of viable cells.

The test system of data set [1] is Jurkat. In words: Phototoxicity in 3.75 J/cm'2 UV-A irradiated human Jurkat cells after 72 hrs by MTT assay. Format: functional, cell-based. Particulars: light or radiation study. In a few lines:
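Jurkat cells (8 × 10³/well) in RPMI-1640 with 10% FBS, held 18 h at 37 °C, 5% CO2. Compound stock in DMSO was diluted in HBSS pH 7.2 and added for 30 min at 37 °C. Cells were UV-A irradiated (lamp mainly 365 nm, 4.0 mW/cm²), then returned to medium for 72 h. MTT readout. IC50 is the mean ± SEM of three experiences.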

In another data set the test system is MCF7. The data set is described as follows: Phototoxicity in 2.5 J/cm'2 UV-A irradiated human MCF7 cells after 72 hrs by MTT assay. Particulars: MCF7, light or radiation study. The format is functional, cell-based. In a few lines:
as §1

A further data set has as its system LoVo. In words: Phototoxicity in 3.75 J/cm'2 UV-A irradiated human LoVo cells after 72 hrs by MTT assay. The format is functional, cell-based. Particulars: light or radiation study. In a few lines: (§2)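 Seeded at 5 × 10³ cells/well with 10% FBS: MCF-7 and NCTC-2544 in DMEM, LoVo in Ham's F12. Pre-incubated 18 h at 37 °C, 5% CO2. Compound (DMSO stock diluted in HBSS pH 7.2) was applied for 30 min at 37 °C, then UV-A irradiation (mainly 365 nm, 4.0 mW/cm²). Medium was restored for 72 h before MTT. IC50 is the mean ± SEM of three experiences.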

Data set [2] is described as follows: Phototoxicity in 2.5 J/cm'2 UV-A irradiated human NCTC-2544 cells after 72 hrs by MTT assay. Particulars: NCTC-2544, light or radiation study. Format: functional, cell-based. An outline of the steps: as §1
A short description of data set [3]: Phototoxicity in 3.75 J/cm'2 UV-A irradiated human NCTC-2544 cells after 72 hrs by MTT assay. To be noted: NCTC-2544, light or radiation study. The format is functional, cell-based. In a few lines:
as §2

Data set [4] in a line: Photodegradation of the compound in DMSO assessed as formation of photoproducts at 20 uM at 1.3 to 14.1 J/cm'2 UV-A irradiation. The format is physicochemical. In a few lines:
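Compound solutions at 20 μM in DMSO exposed to increasing UV-A doses (HPW 125 lamps, mainly 365 nm, 4.0 mW cm⁻²). Absorption spectra recorded after each dose; isosbestic points noted.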

In data set [5] the test system is Jurkat. The data set is described as follows: Induction of apoptosis in 3.75 J/cm'2 UV-A irradiated human Jurkat cells assessed as early apoptotic cells at 5 uM after 24 hrs by Annexin-V-FITC and propidium iodide based flow cytometry (reference value: 1.9 %). Format: functional. In general terms: A flow cytometer gives signals particle by particle.
Data set [6] relates to Jurkat. In words: Induction of apoptosis in 3.75 J/cm'2 UV-A irradiated human Jurkat cells assessed as late apoptotic cells at 10 uM after 24 hrs by Annexin-V-FITC and propidium iodide based flow cytometry (reference value: 2.9 %). Format: functional.
Data set [7] has as its system Jurkat. The data set is described as follows: Induction of apoptosis in 3.75 J/cm'2 UV-A irradiated human Jurkat cells assessed as necrotic cells at 10 uM after 24 hrs by Annexin-V-FITC and propidium iodide based flow cytometry (reference value: 4.2 %). Format: functional.
Data set [8] relates to Jurkat. The data set is described as follows: Cell cycle arrest in UV-A irradiated human Jurkat cells assessed as accumulation at Sub G1 phase at 5 uM after 24 hrs by propidium iodide based flow cytometry (reference value: 0.1 %). The format is functional. In a few lines:
(§3)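 Exponentially growing Jurkat cells (5×10^5) irradiated with UV-A (365 nm lamp, 2.5 J/cm²) in presence of compound. After 24 h: fixed in ice-cold 70% ethanol, lysed with RNAse A, stained with PI (10 µg/ml), analysed by flow cytometry. Phases calculated on living cells; subG1 is hypodiploid DNA peak.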

The test system of data set [9] is Jurkat. The data set is described as follows: Cell cycle arrest in UV-A irradiated human Jurkat cells assessed as accumulation at G1 phase at 10 uM after 24 hrs by propidium iodide based flow cytometry (reference value: 64.4 %). The format is functional. In a few lines: as §3
In data set [10] the test system is Jurkat. In words: Cell cycle arrest in UV-A irradiated human Jurkat cells assessed as accumulation at S phase at 10 uM after 24 hrs by propidium iodide based flow cytometry (reference value: 25.3 %). The format is functional. An outline of the steps:
as §3

The test system of data set [11] is Jurkat. The data set is described as follows: Cell cycle arrest in UV-A irradiated human Jurkat cells assessed as accumulation at Sub G1 phase at 10 uM after 24 hrs by propidium iodide based flow cytometry (reference value: 0.1 %). The format is functional. In a few lines:
as §3

Data set [12] can be described thus: Drug uptake in endoplasmic reticulum of human NCTC-2544 cells at 10 uM after 2 hrs by fluorescence microphotography. Particulars: nctc-2544, 2 h. Format: ADME, cell-based. An outline of the steps:
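NCTC-2544 cells attached in Petri dishes, given compound at 10 μM for 2 h, washed with HBSS. Then 30 min with Rhodamine 123 (mitochondria), LysoTracker RED, CellMask Orange (plasma membrane) or ER-Tracker. Blue compound fluorescence overlaid on probe images by video-confocal microscopy.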

Data set [13] concerns Jurkat. In words: Induction of apoptosis in UV-A irradiated human Jurkat cells assessed as increase in number of damaged lysosomes at 5 to 10 uM by acridine orange-based flow cytometry. Format: functional, cell-based. In a few lines: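 Lysosomal stability in Jurkat cells 6, 12 and 24 h after UV-A (2.5 J/cm²) with compound. Cells resuspended in RPMI-1640 with 1 µM acridine orange; flow cytometry, excitation 488 nm, emission in FL3. Mean ± SEM of three experiments.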

In data set [14] the test system is Nucleic Acid. In words: Induction of photo-induced DNA damage in Escherichia coli pBR322 DNA at drug:DNA ratio of 1:3 by agarose gel electrophoresis in presence of nitrogen flux. The format is nucleic-acid assay. In a few lines:
(§4)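 Supercoiled pBR322 (100 ng) in 10 mM phosphate buffer pH 7.2 irradiated with UV-A (3.75 J/cm²) at [DNA]/[drug] 1/3, with additives, under nitrogen or in deuterated buffer as stated. Aliquots then incubated at 37 °C with Fpg or Endo III. Run on 1% agarose in TAE, 80 V for 2 h, stained with ethidium bromide; Form I/II fractions from band densitometry.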

The subject of data set [15] is Nucleic Acid. The data set is described as follows: Induction of photo-induced supercoiled Escherichia coli pBR322 DNA damage at drug:DNA ratio of 1:3 by agarose gel electrophoresis in presence of DABCO. Format: nucleic-acid assay. An outline of the steps: as §4
In data set [16] the test system is Nucleic Acid. The data set is described as follows: Induction of photo-induced supercoiled Escherichia coli pBR322 DNA damage assessed as single strand break at drug:DNA ratio of 1:3 by agarose gel electrophoresis in presence of D2O buffer. The format is nucleic-acid assay. An outline of the steps:
as §4

Data set [17] relates to Jurkat. The data set is described as follows: Induction of lipid peroxidation in 2.5 J/cm'2 UV-A irradiated human Jurkat cells assessed as increase in TBARS formation after 24 hrs by thiobarbituric acid assay. Format: functional, cell-based. In a few lines:
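Lipid peroxidation measured as MDA–thiobarbituric acid adducts, with BHT added to samples; calibrated to a 1,1,3,3-tetraethoxypropane standard curve; protein by Peterson method.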

In data set [18] the test system is Nucleic Acid. In words: Induction of photo-induced Escherichia coli pBR322 DNA damage at drug:DNA ratio of 3:1 by agarose gel electrophoresis in presence of endonuclease III.

Calls of active or inactive are those of the source. The rule behind the calls is not given here.

Consider `CCOC(=O)c1c2c(c(C)n1C)-c1c(cc(S(=O)(=O)c3ccccc3)c(=O)n1C)CC2`, for which the IC50 in the data set with HL-60 stood at 0.9 µM; in the data set with Jurkat [1], 0.8 µM; in the data set with MCF7, 1.7 µM; in the data set with LoVo it was 0.4 µM; in data set [2], 2.4 µM; in data set [3] it was 1.3 µM. Besides, the Stability entry in data set [4] was “Unstable”. Moreover, the Activity with Jurkat [5] is 14.4%; in the data set on Jurkat [6], 21.4%; in the data set with Jurkat [7], 8.6%; with Jurkat [8], 10.5%; with Jurkat [9], 39.1%; in the data set with Jurkat [10], 55.6%. For the same compound, the Activity in the data set on Jurkat [11] is 43%; in the data set on Jurkat [17], “Dose-dependent effect”. Also, the Drug uptake entry in data set [12] is given as “Active”. In addition, the result in the data set with Jurkat [13], in the data set with Nucleic Acid [16] and in the data set with Nucleic Acid [18] was Active. The result in the data set with Nucleic Acid [14] and in the data set on Nucleic Acid [15] was inactive.

The IC50 is the concentration that gives 50% inhibition. A higher IC50 goes with lower potency.
